Reference: PubChem BioAssay
Results filed as inconclusive are left out. Calls of active or inactive are those of the source.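 Rule for the calls, unless noted: active = viability at or below 27.92% in each of two runs, the all-compound median minus 4 SD; inconclusive = no clear call, values can overlap the other calls; inactive = the rest.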

How the values were obtained:
[1] = S. cerevisiae growth inhibition in permissive medium (OD615), pilot counter-assay for S. cerevisiae lifespan shortening project, permissive growth control (AID 705;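 active = growth inhibition above 25% in both replicates, a cutoff set 3 SD above the mean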); conditions: OD615, 24 h, at 10 µM, hits give high values
Procedure, shortened: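 Test system: Saccharomyces cerevisiae strain carrying genetically modified DeaD replicative-lifespan system; buffer or medium: SC raffinose/galactose permissive medium; dosing: one dose 10 µM, DMSO 0.25% final; times: 24 h exposure, 30 °C; measured by: OD at 615 nm; read-out basis: growth inhibition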

[2] = S. cerevisiae growth inhibition in restrictive medium, OD615, pilot screen, restrictive growth control, yeast lifespan reduction project (AID 706;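 active = growth inhibition above a set limit, 3 SD over mean compound inhibition, in both replicates, cut at about 43% in these data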;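 note: modified DeaD lifespan yeast strain shifted to restrictive glucose medium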); conditions: OD615, 48 h, at 10 µM, hits give high values
Procedure, shortened: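 material = engineered S. cerevisiae DeaD strain | buffer or medium = glucose-based CSMM-D restrictive medium | dosing = one concentration, 10 µM final, 0.25% DMSO | schedule = 4 h pre-growth plus 48 h compound exposure, 30 °C | detection = OD615 absorbance reading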

[3] = doxorubicin toxicity protection in MRP-1 cells – H69AR cells, CellTiter-Glo, duplicate, MRP-1 activator project, pilot screen (AID 807;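 active = viability increase at or above a cutoff of the median across tested compounds plus 3 SD, cut at about 8.5% in these data, passing the limit was not always enough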;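 note: compound pretreatment 18-22 h then 72 h combined with doxorubicin; 0% = doxorubicin alone and 100% = vehicle without doxorubicin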); conditions: H69AR viability with doxorubicin, CellTiter-Glo luminescence; at 10 µM; hits give high values
[4] = viability of HCT116 without oncogenic beta-catenin – human colon tumor cells, pilot screen (AID 823;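 active = cell viability at or below a set limit in both duplicate runs, the limit being the all-compound median minus 4 SD, cut at about 23% in these data, passing the limit was not always enough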;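 note: 0% = wells killed by 20 µM Hyamine and 100% = untreated DMSO cell wells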); conditions: HCT116 beta-catenin knockout viability, CellTiter-Glo, 60 h; at 10 µM; hits give low values
[5] = viability of PTEN-null HCT116 cells – cell-based, HCT116 clonal line, CellTiter-Glo, pilot screen (AID 824); conditions: HCT116 PTEN-deleted viability, 60 h, at 10 µM, hits give low values;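 note: 0% = 20 µM Hyamine control and 100% = vehicle cell control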
[6] = RAM pathway blockade in budding yeast – dse1pr::URA3 reporter, 5-FOA selection, pilot screen (AID 869;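 active = inhibition over a set limit, the all-compound mean plus 3 SD, in both replicate runs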;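 note: 0% = DMSO wells with no growth and 100% = 10 µM 1-NA-PP1 with full growth; RAM network block rescues cells from 5-FOA so hits raise OD615 growth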); conditions: S. cerevisiae dse1pr::URA3 5-FOA growth, OD615, 2 d; at 10 µM; hits give high values; strain carries analog-sensitive mutant Cbk1 kinase
[7] = RAM signaling pathway blockade in yeast – S. cerevisiae, Pdr1DBD-CYC8 efflux-inhibited sensitized strain, primary screen (AID 1298;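 active = RAM network inhibition above 8.4% in each of two replicates, 3 SD over the compound average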;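 note: 0% = DMSO untreated cells without growth and 100% = 10 µM 1-NA-PP1 full growth; higher means more yeast growth rescued from 5-FOA killing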); conditions: S. cerevisiae cbk1-as DSE1-URA3 strain, 5-FOA growth OD615, 2 d; at 50 µM; hits give high values

Cn1c(C(=O)N2CCN(c3ncccn3)CC2)cc2c(=O)n(C)c3ccccc3c21
inactive: growth inhibition [1] 6.33% | growth inhibition [2] 8.57% | viability increase [3] 2.83% | viability [4] 105% | viability [5] 97.2% | inhibition [6] 1.92% | RAM network inhibition [7] -0.01%

O=C(CSc1nc2c(c(=O)n1-c1ccc(Cl)cc1)SCC2)Nc1ccc2c(c1)OCCO2
inactive: growth inhibition [1] -7.54% | growth inhibition [2] 10.9% | viability increase [3] -2.7% | viability [4] 92% | viability [5] 84.8% | inhibition [6] 2.02% | RAM network inhibition [7] 4.16%

Cn1c(Cn2c(=O)sc3ccccc32)nnc1SCC(=O)NCC1CCCO1 (configuration not stated)
inactive: growth inhibition [1] -6.81% | growth inhibition [2] -7.68% | viability increase [3] -1.15% | viability [4] 99.3% | viability [5] 90% | inhibition [6] 0.85% | RAM network inhibition [7] 2.22%

CCN(CCNC(=O)C1CCCN(S(=O)(=O)c2cnc[nH]2)C1)c1ccccc1 (configuration not stated)
inactive: growth inhibition [1] -0.145% | growth inhibition [2] -6.85% | viability increase [3] -0.77% | viability [4] 106% | viability [5] 101% | inhibition [6] 0.775% | RAM network inhibition [7] 3.46%

Oc1c(C(c2ccccc2)N2CCCCC2)sc2ncnn12 (configuration not stated)
inactive: growth inhibition [1] -0.17% | growth inhibition [2] -3.96% | viability increase [3] -0.8% | viability [4] 95.7% | viability [5] 91.8% | inhibition [6] 1.76% | RAM network inhibition [7] 0.66%

CCC1(C(=O)O)NC(c2cccc(OC)c2O)C2C(=O)N(c3ccccc3)C(=O)C21 (configuration not stated)
inactive: growth inhibition [1] -6.47% | growth inhibition [2] 1.83% | viability increase [3] -2.33% | viability [4] 102% | viability [5] 93.8% | inhibition [6] 3.62% | RAM network inhibition [7] 1.14%

Cc1nn(C)c(C)c1S(=O)(=O)N(CC(=O)NCCN1CCOCC1)c1ccc(C(C)C)cc1
inactive: growth inhibition [1] -13.5% | growth inhibition [2] -11.8% | viability increase [3] -1.69% | viability [4] 102% | viability [5] 101% | inhibition [6] 1.83% | RAM network inhibition [7] 2.73%

CC1=C(C(=O)OC(C)C)C(c2c[nH]c3ccccc23)n2ncnc2N1 (configuration not stated)
inactive: growth inhibition [1] -5.16% | growth inhibition [2] -3.17% | viability increase [3] -1.69% | viability [4] 105% | viability [5] 97.1% | inhibition [6] 2.2% | RAM network inhibition [7] -0.16%

Cc1cc(Cl)ccc1NC(=O)CSc1nnc(-c2ccncc2)n1Cc1ccco1
inactive: growth inhibition [1] 5.41% | growth inhibition [2] 25% | viability increase [3] 0.37% | viability [4] 92.5% | viability [5] 93.9% | inhibition [6] 1% | RAM network inhibition [7] 3.58%

O=C(O)C1CCCCC1C(=O)NCc1cn2ccccc2n1 (configuration not stated)
inactive: growth inhibition [1] -16.1% | growth inhibition [2] -10.5% | viability increase [3] -1.38% | viability [4] 110% | viability [5] 93.7% | inhibition [6] 0.43% | RAM network inhibition [7] 9.11%

Cc1cccc(N2CCN(S(C)(=O)=O)CC2)c1C
inactive: growth inhibition [1] -14.5% | growth inhibition [2] -14.1% | viability increase [3] -0.12% | viability [4] 108% | viability [5] 95.3% | inhibition [6] 0.76% | RAM network inhibition [7] 5.4%

COc1cccc(/C=C2\N=C(SC)SC2=O)c1OC
inactive: growth inhibition [1] -20.1% | growth inhibition [2] -7.18% | viability increase [3] -3.76% | viability [4] 89.8% | viability [5] 105% | inhibition [6] 3.8% | RAM network inhibition [7] 8.12%

CCC(C)[C@@H](C(=O)Nc1ccc(OC)c(OC)c1)N1Cc2ccccc2C1=O (some centres not stated)
inactive: growth inhibition [1] -13.5% | growth inhibition [2] -13.6% | viability increase [3] -2.11% | viability [4] 91.8% | viability [5] 82.8% | inhibition [6] 2.65% | RAM network inhibition [7] 2.81%

Cc1ccc(S(=O)(=O)/N=C(\CN2CCCCC2)N2CCOCC2)cc1
inactive: growth inhibition [1] -11.4% | growth inhibition [2] -13.2% | viability increase [3] -1.32% | viability [4] 101% | viability [5] 95% | inhibition [6] 0.44% | RAM network inhibition [7] 4.62%

CC(=O)Nc1ccc(-n2c(C)c(C(C)=O)c(C(C)=O)c2C)cc1
inactive: growth inhibition [1] -2.51% | growth inhibition [2] -2.06% | viability increase [3] -2.3% | viability [4] 102% | viability [5] 101% | inhibition [6] 0.515% | RAM network inhibition [7] 4.97%

CCCCN1C(=O)C2C(c3ccc(OC)cc3O)NC(CC(C)C)(C(=O)O)C2C1=O (configuration not stated)
inactive: growth inhibition [1] -7.45% | growth inhibition [2] -8.79% | viability increase [3] 0.44% | viability [4] 97.7% | viability [5] 92.7% | inhibition [6] 0.895% | RAM network inhibition [7] 0.99%

CC(C)N(CCCNC(=O)CC1Oc2ccccc2NC1=O)Cc1ccccc1 (configuration not stated)
inactive: growth inhibition [1] 2.46% | growth inhibition [2] 10.3% | viability increase [3] -1.49% | viability [4] 89.3% | viability [5] 97.7% | inhibition [6] 0.47% | RAM network inhibition [7] 3.18%

CC(C)(C)c1ccc(OCC(=O)N2CCN(C=O)CC2)cc1
inactive: growth inhibition [1] -6.68% | growth inhibition [2] -10.2% | viability increase [3] -2.64% | viability [4] 98.1% | viability [5] 100% | inhibition [6] 1.25% | RAM network inhibition [7] 0.67%

Cn1c(Cn2c(=O)sc3ccccc32)nnc1SCc1ccccc1F
inactive: growth inhibition [1] -4.61% | growth inhibition [2] 5.46% | viability increase [3] -0.13% | viability [4] 96.6% | viability [5] 97.4% | inhibition [6] 2.95% | RAM network inhibition [7] 5.27%

CCc1ccc(NC(=O)c2ccc3c(c2)C(=O)N(Cc2ccco2)C3=O)cc1
inactive: growth inhibition [1] -3.35% | growth inhibition [2] 7.26% | viability increase [3] -2.41% | viability [4] 93.6% | viability [5] 89.6% | inhibition [6] 0.185% | RAM network inhibition [7] 1.5%

O/N=C(/Cc1ccccn1)c1ccccc1
inactive: growth inhibition [1] -1.64% | growth inhibition [2] 7.06% | viability increase [3] -1.19% | viability [4] 101% | viability [5] 101% | inhibition [6] 1.97% | RAM network inhibition [7] 0.22%

C=CCNc1oc(Cc2cccc3ccccc23)nc1C#N
inactive: growth inhibition [1] -19.8% | growth inhibition [2] -9.46% | viability increase [3] -3.89% | viability [4] 107% | viability [5] 88% | inhibition [6] 1.04% | RAM network inhibition [7] 2.18%

O=C(O)c1ccc(NS(=O)(=O)c2cccc3cccnc23)cc1
inactive: growth inhibition [1] -2.47% | growth inhibition [2] 7.28% | viability increase [3] -0.56% | viability [4] 102% | viability [5] 94.1% | inhibition [6] 2.25% | RAM network inhibition [7] 1.04%

c1ccc(Cc2nnc3sc(-c4ccc5c(c4)OCCO5)nn23)cc1
inactive: growth inhibition [1] 4.51% | viability increase [3] 0.47% | viability [4] 105% | viability [5] 93.5% | inhibition [6] 1.33% | RAM network inhibition [7] 12.8%
active: growth inhibition [2] 55.8%

CC(NS(C)(=O)=O)C(c1cccs1)N1CCN(Cc2ccccc2)CC1 (configuration not stated)
inactive: growth inhibition [1] -7.18% | growth inhibition [2] 11.4% | viability increase [3] -1.92% | viability [4] 85.5% | viability [5] 87.3% | inhibition [6] 1.25% | RAM network inhibition [7] 3.61%

CC(=O)Nc1nc2cc3c(cc2s1)OCO3
inactive: growth inhibition [1] -3.77% | growth inhibition [2] -8.01% | viability increase [3] -1.9% | viability [4] 96.4% | viability [5] 91.9% | inhibition [6] 1.81% | RAM network inhibition [7] 5.55%

COC(=O)C1CCN(C(c2cccs2)c2sc3nc(C)nn3c2O)CC1 (configuration not stated)
inactive: growth inhibition [1] -3.2% | growth inhibition [2] 1.52% | viability increase [3] -1.54% | viability [4] 102% | viability [5] 96.4% | inhibition [6] 1.68% | RAM network inhibition [7] 1.07%

CCOc1ccc(C2CC(c3cccc(Cl)c3)n3nc(N)nc3N2)cc1 (configuration not stated)
inactive: growth inhibition [1] 5.36% | growth inhibition [2] 7.05% | viability increase [3] -0.08% | viability [4] 92% | viability [5] 88.2% | inhibition [6] 1.14% | RAM network inhibition [7] 9.61%

O=C(c1ccccc1Cl)N1CCC(c2nc3c(nnn3Cc3ccco3)c(=O)[nH]2)CC1
inactive: growth inhibition [1] -6.62% | growth inhibition [2] -11.1% | viability increase [3] -4.32% | viability [4] 92.5% | viability [5] 87.3% | inhibition [6] 0.69% | RAM network inhibition [7] 3.74%

CN(C)CCCNCCCNC(=O)/C(=N\O)c1ccccn1
inactive: growth inhibition [1] -3.34% | growth inhibition [2] -2.4% | viability increase [3] 1.1% | viability [4] 93.3% | viability [5] 105% | inhibition [6] 1.53% | RAM network inhibition [7] 2.45%

COc1ccc(C2=NOC(C(=O)Nc3c(C)n(C)n(-c4ccccc4)c3=O)C2)cc1OC (configuration not stated)
inactive: growth inhibition [1] -9.01% | growth inhibition [2] -7.64% | viability increase [3] 1.69% | viability [4] 102% | viability [5] 106% | inhibition [6] 0.4% | RAM network inhibition [7] 4.75%

C=CCNc1ncnc2ccc(Br)cc12
inactive: growth inhibition [1] 2.36% | growth inhibition [2] 9.25% | viability increase [3] -5.67% | viability [4] 84.1% | viability [5] 75.8% | inhibition [6] 1.87% | RAM network inhibition [7] 4.09%

CC1(C)CC(=O)c2sc(NC(=O)C3CC3)nc2C1
inactive: growth inhibition [1] -1.12% | growth inhibition [2] -10.6% | viability increase [3] 1.37% | viability [4] 104% | viability [5] 106% | inhibition [6] 1.47% | RAM network inhibition [7] 1.56%

Cc1nnc(Sc2nc3c(c(=O)[nH]c(=O)n3C)n2CCc2ccccc2)s1
inactive: growth inhibition [1] -17.6% | growth inhibition [2] -13.6% | viability increase [3] -0.89% | viability [4] 102% | viability [5] 100% | inhibition [6] 0.16% | RAM network inhibition [7] 8.3%

NC(=O)CSc1nnc(Cn2c(=O)sc3ccccc32)n1CCc1ccccc1
inactive: growth inhibition [1] 1.14% | growth inhibition [2] 26.2% | viability increase [3] -1.54% | viability [4] 101% | viability [5] 94.2% | inhibition [6] 0.275% | RAM network inhibition [7] 4.54%

CCC(=O)NCCn1c(C)cc2ccccc21
inactive: growth inhibition [1] 8.84% | growth inhibition [2] 11.4% | viability increase [3] -0.96% | viability [4] 104% | viability [5] 92% | inhibition [6] 1.91% | RAM network inhibition [7] -0.46%
